Reference: ChEMBL document CHEMBL1141859, “Synthesis and antimicrobial activity of 5-hydroxymethyl- 8-methyl-2-(N-arylimino)-pyrano[2,3-c]pyridine-3-(N-aryl)-carboxamides” (2005)
≈ marks a conversion by molar mass, not a printed value.

Columns and labels:
Assay type in all cases: functional
[1] = system: Proteus vulgaris; assay: Antibacterial activity against Proteus vulgaris
Procedure, shortened: (§1)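 Twofold serial broth dilution in tubes, triplicate. Ten tubes of seeded broth (2 mL each); compound added as a 1 mg/mL DMF solution to the first tube, then serially transferred. Bacteria inoculated at 2×10^5 cfu/mL and incubated at 37 °C for 18–24 h. MIC (µg/mL) read visually. DMF solvent, positive growth and standard drug controls run alongside.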

[2] = system: Pseudomonas aeruginosa; assay: Antibacterial activity against Pseudomonas aeruginosa; procedure, shortened: as §1
[3] = system: Escherichia coli; assay: Antibacterial activity against Escherichia coli; procedure, shortened: as §1
[4] = system: Candida albicans; assay: Antifungal activity against Candida albicans
Procedure, shortened: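 For Candida albicans: broth double-dilution in tubes, run in triplicate. Compound added as a 1 mg/mL DMF solution to the first of ten seeded-broth tubes (2 mL), then serially diluted by transfer. Fungal inoculum 5×10^5 cfu/mL; incubation at 30 °C for 48 h. MIC (µg/mL) by visual reading. Controls were DMF solvent, positive growth and standard drug.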

[5] = system: Staphylococcus aureus; assay: Antibacterial activity against Staphylococcus aureus; procedure, shortened: as §1

SMILES	MIC [1] [µg/mL]	MIC [2] [µg/mL]	MIC [3] [µg/mL]	MIC [4] [µg/mL]	MIC [5] [µg/mL]
Cc1ncc(CO)c2cc(C(=O)Nc3ccccc3)/c(=N/c3ccc4c(c3)OCO4)oc12	50 (≈ 116 µM)	50 (≈ 116 µM)	25 (≈ 58.2 µM)	50 (≈ 116 µM)	50 (≈ 116 µM)
COc1ccc(/N=c2\oc3c(C)ncc(CO)c3cc2C(=O)Nc2cccc(C)c2)cc1OC	100 (≈ 218 µM)	100 (≈ 218 µM)	50 (≈ 109 µM)	50 (≈ 109 µM)	50 (≈ 109 µM)
Cc1ccc(NC(=O)c2cc3c(CO)cnc(C)c3o/c2=N\c2ccc(Cl)c(Cl)c2)cc1	50 (≈ 107 µM)	50 (≈ 107 µM)	100 (≈ 214 µM)	25 (≈ 53.4 µM)	100 (≈ 214 µM)
Cc1ccc(NC(=O)c2cc3c(CO)cnc(C)c3o/c2=N\c2ccc(Br)cc2)cc1	50 (≈ 105 µM)	50 (≈ 105 µM)	50 (≈ 105 µM)	25 (≈ 52.3 µM)	25 (≈ 52.3 µM)
CCc1cccc(/N=c2\oc3c(C)ncc(CO)c3cc2C(=O)Nc2ccccc2)c1	100 (≈ 242 µM)	100 (≈ 242 µM)	100 (≈ 242 µM)	100 (≈ 242 µM)	100 (≈ 242 µM)
O=C(O)c1cn(C2CC2)c2cc(N3CCNCC3)c(F)cc2c1=O [CIPROFLOXACIN]	12.5 (≈ 37.7 µM)		25 (≈ 75.4 µM)		
CCc1ccccc1/N=c1\oc2c(C)ncc(CO)c2cc1C(=O)Nc1ccc(C)cc1	50 (≈ 117 µM)	50 (≈ 117 µM)	50 (≈ 117 µM)	50 (≈ 117 µM)	50 (≈ 117 µM)
Cc1ccc2nc(-c3ccc(/N=c4\oc5c(C)ncc(CO)c5cc4C(=O)Nc4ccccc4)cc3)sc2c1	50 (≈ 93.9 µM)	100 (≈ 188 µM)	25 (≈ 46.9 µM)	50 (≈ 93.9 µM)	100 (≈ 188 µM)
COc1cc(/N=c2\oc3c(C)ncc(CO)c3cc2C(=O)Nc2ccccc2)cc(OC)c1	50 (≈ 112 µM)	25 (≈ 56.1 µM)	50 (≈ 112 µM)	100 (≈ 224 µM)	50 (≈ 112 µM)
OC(Cn1cncn1)(Cn1cncn1)c1ccc(F)cc1F [FLUCONAZOLE]				50 (≈ 163 µM)	
Cc1cccc(NC(=O)c2cc3c(CO)cnc(C)c3o/c2=N\c2cccc(Cl)c2)c1	100 (≈ 230 µM)	50 (≈ 115 µM)	50 (≈ 115 µM)	50 (≈ 115 µM)	100 (≈ 230 µM)
Cc1cc(C)cc(/N=c2\oc3c(C)ncc(CO)c3cc2C(=O)Nc2ccccc2C)c1	100 (≈ 234 µM)	50 (≈ 117 µM)	100 (≈ 234 µM)	100 (≈ 234 µM)	100 (≈ 234 µM)
COc1cc(NC(=O)c2cc3c(CO)cnc(C)c3o/c2=N\c2ccc(C(N)=O)cc2)cc(OC)c1	50 (≈ 102 µM)	50 (≈ 102 µM)	50 (≈ 102 µM)	25 (≈ 51.2 µM)	50 (≈ 102 µM)
Cc1cccc(NC(=O)c2cc3c(CO)cnc(C)c3o/c2=N\c2ccc(C)c(C)c2)c1	50 (≈ 117 µM)	12.5 (≈ 29.2 µM)	25 (≈ 58.5 µM)	12.5 (≈ 29.2 µM)	50 (≈ 117 µM)
Cc1ccc(/N=c2\oc3c(C)ncc(CO)c3cc2C(=O)Nc2cccc(C)c2)cc1	50 (≈ 121 µM)	50 (≈ 121 µM)	50 (≈ 121 µM)	50 (≈ 121 µM)	50 (≈ 121 µM)
COc1ccccc1/N=c1\oc2c(C)ncc(CO)c2cc1C(=O)Nc1ccc(C)cc1	100 (≈ 233 µM)	50 (≈ 116 µM)	50 (≈ 116 µM)	25 (≈ 58.2 µM)	100 (≈ 233 µM)
Cc1cccc(/N=c2\oc3c(C)ncc(CO)c3cc2C(=O)Nc2ccccc2C)c1	25 (≈ 60.5 µM)	50 (≈ 121 µM)	50 (≈ 121 µM)	12.5 (≈ 30.2 µM)	100 (≈ 242 µM)
CCOc1ccc(/N=c2\oc3c(C)ncc(CO)c3cc2C(=O)Nc2cccc(C)c2)cc1	50 (≈ 113 µM)	25 (≈ 56.4 µM)	50 (≈ 113 µM)	50 (≈ 113 µM)	50 (≈ 113 µM)

SMILES	MIC [1] [µg/mL]	MIC [2] [µg/mL]	MIC [3] [µg/mL]	MIC [4] [µg/mL]	MIC [5] [µg/mL]
COc1cccc(/N=c2\oc3c(C)ncc(CO)c3cc2C(=O)Nc2ccc(C)cc2)c1	100 (≈ 233 µM)	50 (≈ 116 µM)	25 (≈ 58.2 µM)	50 (≈ 116 µM)	50 (≈ 116 µM)
COc1ccc(NC(=O)c2cc3c(CO)cnc(C)c3o/c2=N\c2ccc(Cl)c(Cl)c2)c(OC)c1	50 (≈ 97.2 µM)	50 (≈ 97.2 µM)	50 (≈ 97.2 µM)	50 (≈ 97.2 µM)	50 (≈ 97.2 µM)
COc1cc(/N=c2\oc3c(C)ncc(CO)c3cc2C(=O)Nc2cccc(C)c2)cc(OC)c1	100 (≈ 218 µM)	50 (≈ 109 µM)	100 (≈ 218 µM)	12.5 (≈ 27.2 µM)	25 (≈ 54.4 µM)
Cc1ncc(CO)c2cc(C(=O)Nc3ccccc3F)/c(=N/c3ccc(C(F)(F)F)cc3)oc12	100 (≈ 212 µM)	50 (≈ 106 µM)	50 (≈ 106 µM)	25 (≈ 53 µM)	50 (≈ 106 µM)
Cc1ncc(CO)c2cc(C(=O)Nc3ccccc3)/c(=N/c3ccc(Oc4ccccc4)cc3)oc12	50 (≈ 105 µM)	50 (≈ 105 µM)	25 (≈ 52.4 µM)	50 (≈ 105 µM)	50 (≈ 105 µM)
Cc1ncc(CO)c2cc(C(=O)Nc3ccccc3)/c(=N/c3ccccc3)oc12	50 (≈ 130 µM)	50 (≈ 130 µM)	25 (≈ 64.9 µM)	50 (≈ 130 µM)	50 (≈ 130 µM)
Cc1ccc(/N=c2\oc3c(C)ncc(CO)c3cc2C(=O)Nc2ccccc2C)cc1C	50 (≈ 117 µM)	25 (≈ 58.5 µM)	50 (≈ 117 µM)	100 (≈ 234 µM)	100 (≈ 234 µM)
Cc1ccc(NC(=O)c2cc3c(CO)cnc(C)c3o/c2=N\c2ccc(Oc3ccccc3)cc2)cc1	50 (≈ 102 µM)	50 (≈ 102 µM)	50 (≈ 102 µM)	12.5 (≈ 25.4 µM)	50 (≈ 102 µM)
CCc1ccc(NC(=O)c2cc3c(CO)cnc(C)c3o/c2=N\c2ccc3c(c2)OCO3)cc1	50 (≈ 109 µM)	50 (≈ 109 µM)	50 (≈ 109 µM)	12.5 (≈ 27.3 µM)	100 (≈ 219 µM)
CCOC(=O)c1ccc(/N=c2\oc3c(C)ncc(CO)c3cc2C(=O)Nc2ccccc2)cc1	50 (≈ 109 µM)	50 (≈ 109 µM)	50 (≈ 109 µM)	50 (≈ 109 µM)	50 (≈ 109 µM)
COc1ccc(/N=c2\oc3c(C)ncc(CO)c3cc2C(=O)Nc2cccc(C)c2)c(OC)c1	50 (≈ 109 µM)	25 (≈ 54.4 µM)	50 (≈ 109 µM)	50 (≈ 109 µM)	50 (≈ 109 µM)
CCc1ccc(/N=c2\oc3c(C)ncc(CO)c3cc2C(=O)Nc2ccccc2)cc1	50 (≈ 121 µM)	50 (≈ 121 µM)	50 (≈ 121 µM)	50 (≈ 121 µM)	50 (≈ 121 µM)
COc1ccc(NC(=O)c2cc3c(CO)cnc(C)c3o/c2=N\c2ccc(Cl)c(Cl)c2)cc1	25 (≈ 51.6 µM)	25 (≈ 51.6 µM)	25 (≈ 51.6 µM)	12.5 (≈ 25.8 µM)	12.5 (≈ 25.8 µM)
COc1ccc(NC(=O)c2cc3c(CO)cnc(C)c3o/c2=N\c2ccc(OC)c(OC)c2)c(OC)c1	50 (≈ 98.9 µM)	50 (≈ 98.9 µM)	50 (≈ 98.9 µM)	50 (≈ 98.9 µM)	25 (≈ 49.5 µM)
Cc1ccc(NC(=O)c2cc3c(CO)cnc(C)c3o/c2=N\c2cccc(Cl)c2)cc1	50 (≈ 115 µM)	50 (≈ 115 µM)	50 (≈ 115 µM)	25 (≈ 57.6 µM)	50 (≈ 115 µM)
Cc1cccc(NC(=O)c2cc3c(CO)cnc(C)c3o/c2=N\c2ccccc2)c1	50 (≈ 125 µM)	25 (≈ 62.6 µM)	50 (≈ 125 µM)	12.5 (≈ 31.3 µM)	100 (≈ 250 µM)
Cc1cccc(/N=c2\oc3c(C)ncc(CO)c3cc2C(=O)Nc2ccccc2)c1	100 (≈ 250 µM)	100 (≈ 250 µM)	100 (≈ 250 µM)	100 (≈ 250 µM)	100 (≈ 250 µM)
Cc1ccc(NC(=O)c2cc3c(CO)cnc(C)c3o/c2=N\c2ccccc2I)cc1	100 (≈ 190 µM)	50 (≈ 95.2 µM)	50 (≈ 95.2 µM)	50 (≈ 95.2 µM)	25 (≈ 47.6 µM)
